Assay outcomes: PubChem, several laboratories
697 NFkB inh: inhibitors of PMA/ionomycin-induced NF-kB reporter, 697 cells, primary screen, B-cell NF-kB inhibitor project, cell-based, luminescence, uHTS | inhibition, % at 4 µM | 697 B-cell NF-kB luciferase reporter, 16 h | 330,000 compounds, 0.33% hits; in the data active = inhibition above about 35%
FGF22 binding: binders of human FGF22 protein, primary screen, FGF22 synaptogenesis inhibitor project, biophysical, thermal shift, single point. Fibroblast growth factor 22 (Homo sapiens), Q9HCT0. recombinant FGF22 thermal shift, SYPRO orange fluorescence; percent of sucrose octasulfate shift, DMSO zero. activity (Tm shift, normalised), % at 9.99 µM. 340,000 compounds, 1.5% hits;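 active = mean Tm shift, scaled 0 neutral to 100 positive control, at about 1.3% or above, every replicate too, limit read from the data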
Target sequence (Q9HCT0 whole entry, looked up): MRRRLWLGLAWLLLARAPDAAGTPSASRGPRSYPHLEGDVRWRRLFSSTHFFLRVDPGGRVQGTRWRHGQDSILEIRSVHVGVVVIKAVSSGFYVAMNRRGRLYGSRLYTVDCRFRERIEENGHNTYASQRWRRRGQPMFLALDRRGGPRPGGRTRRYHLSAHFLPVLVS
NR2E3 ag-1: inhibitors of NR2E3-RetCOR corepressor binding, primary screen, NR2E3 agonist project, biochemical, TR-FRET, GST-NR2E3, biotin-RetCOR | Photoreceptor-specific nuclear receptor (Homo sapiens), Q9Y5X4 | 1536-well | inhibition of corepressor binding, % at 4.78 µM | 320,000 compounds, 0.12% hits | AID 2300, 2010;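 active = percent inhibition above the cutoff of mean plus 3 SD of all tested compounds, set per screening campaign, cut at about 20% in these data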
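System: GST-NR2E3 and biotin-RetCOR proteins; probe or stimulus: 7 nM biotin-RetCOR; doses: compound at 4.8 µM, single dose; schedule: Compound–protein incubation for 5 h at 4 °C; detection: time-resolved FRET; read-out: percent inhibition; controls: biotin wells as high control, 0.6% DMSO wells as low control; format: 1536-well plates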
Jurkat NFkB inh: inhibitors of induced NF-kB luciferase reporter, primary screen, TCR NF-kB activation inhibitor project, cell-based, luminescence, uHTS; Jurkat, PMA/ionomycin-induced NF-kB luciferase reporter; inhibition, % at 4 µM; 330,000 compounds, 0.53% hits; in the data active = inhibition above about 50%
miR122 inh: miR-122 Renilla sensor signal increase in Huh7, primary screen, miR-122 inhibitor project, cell-based, single point, plate reader. Huh7 miR-122 Renilla luciferase sensor, 48 h; neutral wells = 0, positive control = 100. activation (reporter increase), % at 12.5 µM. 340,000 compounds, 0.3% hits. AID 602342, 2012;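 active = mean replicate activation score at least 90 and every replicate individually at or above 90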;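 also: higher luciferase means less miR-122 activity so hits act as miR-122 inhibitors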
NR2E3 ag-2: NR2E3 agonists in two-hybrid cells, primary screen, cell-based, luminescence, CHO-S, Gal4-NCOR/VP16-NR2E3 | luciferase | AID 602229, 2012 | inhibition of corepressor binding, % at 3.98 µM | Photoreceptor-specific nuclear receptor (Homo sapiens), Q9Y5X4 | 360,000 compounds, 0.35% hits;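 active = inhibition above the mean of all tested compounds plus 3 SD, cut at about 70% in these data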;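 also: higher means lower luciferase signal from less NR2E3 corepressor binding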
NR2E3 ag conf: NR2E3 agonist confirmation in cells, cell-based, luminescence, CHO-S two-hybrid; shares compounds with NR2E3 ag-2; CHO-S mammalian two-hybrid NR2E3-NCOR, luciferase luminescence; inhibition, % at 3.98 µM; 2,300 compounds, 51% hits; AID 624378, 2012;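 active = average inhibition above a cutoff equal to the mean inhibition of all tested compounds plus one SD, cut at about 70% in these data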
VP16 counter: GAL4-VP16 reporter modulators, confirmation, counter-screen for NR2E3 agonist project, cell-based, luminescence, CHO-S, high throughput; shares compounds with NR2E3 ag-2; CHO-S GAL4-VP16 luciferase reporter; inhibition, % at 3.98 µM; 2,300 compounds, 29% hits;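 active = mean inhibition above a cutoff equal to the average over all tested compounds plus one standard deviation, cut at about 70% in these data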;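 also: luciferase from a UAS reporter driven by GAL4-VP16 transactivation; higher means less reporter light so more repression of VP16 activity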
Of the large screens only hits and unclear results are named; the others gave an inactive call (follow-up assays come after a bar, where shown). Most compounds without a hit are left out; they make up all but 2.2% or so of the library.

C[C@@H]1CN([C@@H](C)CO)C(=O)c2cc(NC(=O)Cc3cn(C)c4ccccc34)ccc2O[C@@H]1CN(C)Cc1ccc(-c2ccccc2)cc1	none (no result: 697 NFkB inh, NR2E3 ag-1, Jurkat NFkB inh, NR2E3 ag-2)
O=C(c1cc(COc2cccc3cnccc23)on1)N1CCC(c2ccccc2Cl)C1 (centres undefined)	NR2E3 ag-2 95 (no result: miR122 inh) | NR2E3 ag conf 78 | VP16 counter inactive
Cc1csc2ncnc(NCCc3ccccn3)c12	NR2E3 ag-2 71 (no result: miR122 inh) | NR2E3 ag conf 90 | VP16 counter 77
CO[C@@H]1CN(C)C(=O)c2cc(NS(=O)(=O)c3ccc(Oc4ccccc4)cc3)ccc2OC[C@@H](C)NC[C@@H]1C	none (no result: 697 NFkB inh, NR2E3 ag-1, Jurkat NFkB inh, NR2E3 ag-2)
CCN(CC)S(=O)(=O)c1cccc(C(=O)OC2CC(C)OC2=O)c1 (centres undefined)	none (no result: miR122 inh)
CN(CC(=O)Nc1cccc(F)c1)C(=O)CCN1C(=O)C2CC=CCC2C1=O (centres undefined)	NR2E3 ag-2 96 | NR2E3 ag conf inactive | VP16 counter inactive
C[C@@H]1CN([C@H](C)CO)C(=O)c2cc(NC(=O)Cc3ccccc3)ccc2O[C@@H](C)CCCCO[C@H]1CN(C)C(=O)Nc1ccc(F)cc1	none (no result: 697 NFkB inh, NR2E3 ag-1, Jurkat NFkB inh, NR2E3 ag-2)
CCCCCCC(=O)N1C/C=C\C(c2ccc(OC)cc2)N(Cc2ccc(F)cc2)C(=O)C1 (centres undefined)	none | NR2E3 ag conf inactive | VP16 counter inactive
O=C(Nc1ccc2c(c1)OCCO2)C1CC1c1ccccc1 (centres undefined)	none (no result: FGF22 binding, miR122 inh)
Cc1cccc(C)c1OCc1cc(C(=O)N2CCC(c3ccncc3)CC2)no1	NR2E3 ag-2 86 | NR2E3 ag conf 88 | VP16 counter inactive
CC(C)CCNC(=O)CN(Cc1ccco1)C(=O)c1snc(C(N)=O)c1N	none | NR2E3 ag conf inactive | VP16 counter inactive
CSc1ccc(CN(C)C(=O)c2ccc(S(=O)(=O)Nc3ccccc3)cc2)cc1	none | NR2E3 ag conf inactive | VP16 counter inactive
COC1(OC)C(/C=C/c2ccc(C)cc2)C(C#N)(C#N)C1(OC)OC (centres undefined)	NR2E3 ag-2 77 (no result: FGF22 binding) | NR2E3 ag conf inactive | VP16 counter inactive
Cc1ccc2nc(N3C(=O)CNC3=S)sc2c1	none | NR2E3 ag conf inactive | VP16 counter inactive
C[C@@H]1CN([C@@H](C)CO)C(=O)c2cc(C3=CCCC3)cnc2O[C@H]1CN(C)C(=O)Nc1cccc(F)c1	none (no result: 697 NFkB inh, FGF22 binding, NR2E3 ag-1, Jurkat NFkB inh, NR2E3 ag-2)
COc1ccccc1-c1nnc(SCC(=O)Nc2ccc(Cl)cc2Cl)o1	none (no result: FGF22 binding)
CCCC(=O)Nc1ccc2c(c1)C(=O)N(C)C[C@H](OC)[C@@H](C)CN(CCc1ccccc1)[C@@H](C)CO2	none (no result: 697 NFkB inh, NR2E3 ag-1, Jurkat NFkB inh, NR2E3 ag-2)
Cc1ccc(C(=O)Nc2nc(-c3ccccn3)cs2)s1	none | NR2E3 ag conf inactive | VP16 counter inactive
CC(C)NC(=O)N(C)C[C@H]1Oc2ncc(C#CCc3ccccc3)cc2C(=O)N([C@H](C)CO)C[C@H]1C	none (no result: 697 NFkB inh, NR2E3 ag-1, Jurkat NFkB inh, NR2E3 ag-2)
COc1cccc(OCCn2cc(C(C)=O)c3ccccc32)c1	none | NR2E3 ag conf 80 | VP16 counter inactive
COc1ccccc1NC(=O)c1ccccc1NC(=O)c1ccccn1	none (no result: NR2E3 ag-1)
O=C(O)C1CCCCC1C(=O)Nc1ccc2c(c1)OCCO2 (centres undefined)	none (no result: FGF22 binding) | NR2E3 ag conf inactive | VP16 counter inactive
CCOC(=O)CSc1nc2ccc(C)cc2cc1C#N	none
N#C/C(=N\Nc1cccc(C(F)(F)F)c1)C(=O)c1csc(-c2cccnc2)n1	NR2E3 ag-2 77 (no result: miR122 inh) | NR2E3 ag conf 94 | VP16 counter 77
